The source of these data is ChEMBL document CHEMBL4513216, “Probing the Open Global Health Chemical Diversity Library for Multistage-Active Starting Points for Next-Generation Antimalarials” (ACS Infect Dis, 2020).

A short description of this data set: Toxicity liver stage against HepG2, at 10uM. Format: cell-based. More on the design: test concentration 10 uM, cell line HepG2-A16-CD81EGFP. As to conditions: human, HepG2-A16-CD81EGFP cells; read-out: INHIBITION
Put shortly:
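Uninfected HepG2-A16-CD81EGFP cells, 3 × 10^3 per well, 1536-well, plated on prespotted compound at 10 μM final, parasite-free screening media added to match infected plates; puromycin 10 μM positive, DMSO 0.5% negative; run in parallel with 48 h PbLuc assay at 37 °C, 5% CO2; viability by CellTiter-Glo luminescence, normalized to controls.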
For the compound `CCCC(O)CN1CC(C)(C)CN(C(=O)CCc2ccccc2)CC1=O` (stereo not given), the cytotoxicity at 10 µM was -15.4%. Turning to `CSCC[C@H](NC(=O)N1CCC(Cc2ccccc2)CC1)C(=O)O`, the cytotoxicity at 10 µM was -1.55%. For `O=C1CC(c2cccnc2)c2c(c(C(=O)O)cn2-c2ccc(Cl)cc2)N1` (stereo not given), the cytotoxicity at 10 µM was -0.462%. For `COC(=O)CNC(=O)c1sccc1N(C)S(=O)(=O)c1ccc(Cl)cc1`, the cytotoxicity at 10 µM was -15.4%. For `O=C(c1ccccc1F)N1CC(c2nc(-c3ccc[nH]c3=O)no2)C1`, the cytotoxicity at 10 µM worked out at 2.21%. Regarding `O=C(c1ccco1)N1CCC(CSCc2ccco2)CC1`, the cytotoxicity at 10 µM is -6.49%.

In the case of `CN(C)C(=O)Cc1ccc(NC(=O)c2cn(C)nn2)cc1`, the cytotoxicity at 10 µM is -5.27%.

In the case of `C[C@H]1C[C@@H]2CCN(Cc3nccs3)C[C@H]2O1`, the cytotoxicity at 10 µM is -3%. As to `CCN1CC[C@]2(CN(C(=O)C3CCOCC3)C[C@H]2c2ccccc2)C1=O`, the cytotoxicity at 10 µM stood at 8.58%. In the case of `O=S(=O)(C1CC1)N1CCn2c(Cn3cncn3)cnc2C1`, the cytotoxicity at 10 µM turned out to be 12.2%. As for `COCCN1C(=O)C2(CCC(C(=O)Nc3ccc(F)cc3)CC2)N=C1C` (stereo not given), the figure is 9.7%; as for `c1ccc(CNCC2Cn3nncc3CO2)nc1` (stereo not given), 4.93%. For the compound `CCOCC1CC2(CCN(C(=O)C3CC=CC3)CC2)CO1` (stereo not given), the cytotoxicity at 10 µM was found to be 1.5%. For the compound `CN(C)c1nc(N2CCCC2)nc2c1CCN(C(=O)c1ccoc1)CC2`, the cytotoxicity at 10 µM was 14.9%.

In the case of `CC(=O)N1CC[C@H]2C(=O)N(c3ccsc3)CCO[C@H]2C1`, the cytotoxicity at 10 µM was found to be 4.47%. For the compound `COCCC1COC2(CCN(C(C)=O)CC2)C1` (stereo not given), the cytotoxicity at 10 µM worked out at 8.19%. Take `Cc1cc(C(=O)N2CCc3c(CN(C)C(C)C)n[nH]c3C2)[nH]n1`: the cytotoxicity at 10 µM was -133%. As to `O=C(NCc1ccccc1)c1nn(C2CCS(=O)(=O)C2)c2c1CCCC2` (stereo not given), the cytotoxicity at 10 µM turned out to be 5.92%.

Consider `CC(C)OCCCNC(=O)c1c(-n2cnnn2)sc2c1CCCC2`, for which the cytotoxicity at 10 µM came out at 11.9%. With `CSc1ccc(C2CC(=O)Nc3c2c(=O)[nH]n3C(C)C)cc1` (stereo not given), the cytotoxicity at 10 µM amounted to 6.71%. For `O=C(CCO)N1CCOC2(CCCN(C(=O)c3ccco3)C2)C1` (stereo not given), the cytotoxicity at 10 µM is -11.7%. Turning to `Cc1nc(N2CCCC2)ncc1-c1cc(O)nc(N2CCN(C)CC2)n1`, the cytotoxicity at 10 µM amounted to 2.6%.

In the case of `CC(C)S(=O)(=O)N1CCN(C(=O)c2cnn(C)c2Cl)CC1`, the cytotoxicity at 10 µM stood at 1.6%. As for `CNc1cccc(CC2COCCN(C(=O)c3cccnc3)C2)n1` (stereo not given), the figure is -1.99%; as for `c1cncc(CN2CCC(c3ccnc4nccn34)C2)c1` (stereo not given), 5.78%; as for `COCC(=O)N1CCC(c2cc3nc(C)cc(C(F)(F)F)n3n2)CC1`, 4.49%. With `CC(C)N1C(=O)CO[C@H]2CCN(C(=O)c3ccc4c(c3)CCC4)CC[C@@H]21`, the cytotoxicity at 10 µM worked out at 3.79%. For `CC(=O)N1CCCC(c2nccnc2-c2ccc(CO)cc2)C1` (stereo not given), the cytotoxicity at 10 µM worked out at 1.03%. Consider `CC(C)CN1CCCC(c2nc(O)c3cc(F)ccc3n2)C1` (stereo not given), for which the cytotoxicity at 10 µM is 10.3%. To `CN(Cc1nnc(C2CC2)o1)Cc1ccccc1N1CCOCC1` belongs -7.83%; to `CCn1cc(S(=O)(=O)Nc2cccnc2-n2cccn2)nc1C`, 3.21%; to `CN1CCC(NC(=O)c2cc(Br)cc(Cl)c2O)C1=O` (stereo not given), -5.79%.

Turning to `Oc1ccc(Br)c(CNc2cccc(-c3nnc[nH]3)c2)c1`, the cytotoxicity at 10 µM was -38.9%. As for `CS(=O)(=O)N1CCCC(C(=O)N2CCOc3ccccc32)C1` (stereo not given), the figure is 0.421%; as for `CC(C)(O)CN1CCN(C(=O)c2cccn2Cc2ccccc2)CC1`, -3.88%; as for `Cc1ccc(CNC(CN2CCN(C)CC2)c2ccccc2)cc1C` (stereo not given), -7.49%. In the case of `CCc1ncc2c(n1)CN(Cc1ncc(C(C)(C)C)o1)CC2`, the cytotoxicity at 10 µM was -15.9%.

Consider `CCN(CC)C(=O)Nc1cccc(Oc2ccccn2)c1`, for which the cytotoxicity at 10 µM is 8.12%. To `COCCOCC(=O)Nc1ccccc1F` belongs 14.7%; to `CCc1nnc2n1CCN(Cc1noc(-c3cccc(C)c3)n1)C2`, 12%; to `CC(C)Cc1nc(CSC2CCCN(c3cnn(C)c3)C2=O)no1` (stereo not given), 17.7%. Turning to `CN(C)CCn1ccc2cc(NC(=O)NCc3ccon3)ccc21`, the cytotoxicity at 10 µM is -2.51%.

In the case of `N#Cc1ccc(CNc2ncc(C#N)cc2Cl)cc1`, the cytotoxicity at 10 µM worked out at 17.7%.

Consider `CN1CCN(c2cccc(Cl)c2CNCCS(C)(=O)=O)CC1`, for which the cytotoxicity at 10 µM was -0.641%. For the compound `Cc1ccc(S(=O)(=O)NC(=O)C2(c3ccc(F)cc3)CCC2)c(C)c1`, the cytotoxicity at 10 µM is -1.09%.

In the case of `O=C(CN(CC(O)c1ccc(F)cc1)C1CC1)Nc1cccnc1` (stereo not given), the cytotoxicity at 10 µM is -4.19%. For the compound `Cc1cc(N2CCc3c(ncn3C)C2)n2nc(C(F)(F)F)nc2n1`, the cytotoxicity at 10 µM was determined as 4.11%.

Turning to `CCS(=O)(=O)NC(CCSC)C(=O)Nc1ccccc1C` (stereo not given), the cytotoxicity at 10 µM came to 1.06%. As for `CN(C)CCC1CCN(c2cc(N3CCCC3CO)ncn2)CC1` (stereo not given), the figure is -6.27%. As to `O=C(NCc1nccs1)N1CCOC(c2ccccc2Cl)C1` (stereo not given), the cytotoxicity at 10 µM is -3.67%. To `Cc1ccc(NC(=O)CNc2cccc3c2CCCC3)c(Br)c1` belongs 14.8%. As for `Cc1cc(C(N)=O)ccc1NC(=O)c1nc(N2CCCC2)ncc1Cl`, the figure is -8.94%; as for `Cc1ccc(-n2nnc(CC(=O)N3CCOCC3)c2C)cc1`, -12.9%.

For the compound `COc1ccc(Cn2cc(C(=O)N(C)Cc3ccon3)nn2)cc1`, the cytotoxicity at 10 µM was determined as 5.61%. `CC(C)n1cccc1C(=O)N1CC[C@@H](NC(=O)c2ccccn2)[C@H](O)C1`: the cytotoxicity at 10 µM worked out at 2.35%. As for `N#Cc1ccccc1C(=O)N1C[C@@H](CN2CCCCC2)[C@@H](CO)C1`, the figure is -0.165%. To `Cn1cc(CN(C(=O)C2COc3ccccc3C2)C2CC2)cn1` (stereo not given) belongs 1.81%; to `Cc1cccc(-c2nc(N)nc3c2CN(C(=O)c2ccncn2)C3C)c1` (stereo not given), 4.65%. Turning to `COCCC1(C(=O)O)CCCN(c2cc(C)c3ccccc3n2)C1` (stereo not given), the cytotoxicity at 10 µM was -38.7%.

`Cc1ccc(CN2CCN(c3ncnc4[nH]cnc34)CC2CCO)cc1` (stereo not given): the cytotoxicity at 10 µM worked out at 28%. Turning to `CC(C)c1nccc(C2(c3ccccc3Cl)CCNCC2)n1`, the cytotoxicity at 10 µM turned out to be 1.93%. To `CCC(Nc1cccc(OC)c1)C(=O)N(CCOC)Cc1cnn(C)c1` (stereo not given) belongs -1.28%; to `CN(Cc1cc2n(n1)CCCNC2)Cc1ccno1`, 2.57%. In the case of `O=C(c1ccc(S(=O)(=O)NC2CCC2)cc1)N1CC[C@H]2CNC[C@H]21`, the cytotoxicity at 10 µM was -13.5%. For the compound `CN(CCc1ccccc1)c1cnn(CC(=O)N2CCOCC2)c(=O)c1`, the cytotoxicity at 10 µM stood at 1.77%. On to `CN1CCCNC(=O)C12CCN(C(=O)c1ccc3[nH]cnc3c1)CC2`, for which the cytotoxicity at 10 µM was -1.16%. In the case of `C=C(C)COc1ccccc1NC(=O)NC1CCOCC1`, the cytotoxicity at 10 µM is 4.67%. As to `COCC(=O)N1CCC(c2nccn2CC2CC2)CC1`, the cytotoxicity at 10 µM was -14.6%. On to `Cc1cc(C)c2nc(CN3CC[C@@H](O)C3)cc(O)c2c1`, for which the cytotoxicity at 10 µM is -6.23%. For the compound `Cc1ccc2c(ccn2CCC(=O)O)c1`, the cytotoxicity at 10 µM was -3.69%. On to `NC(=O)c1cccc(OCC(=O)NS(=O)(=O)c2ccc3c(c2)CCC3)c1`, for which the cytotoxicity at 10 µM is -6.22%.

With `Cc1noc(C)c1CNC(=O)N1CCC(Cc2cnn(C)c2)C1` (stereo not given), the cytotoxicity at 10 µM was -8.66%. Turning to `COc1c(C2CCCN2Cc2csc(C(C)C)n2)c(C)nn1C` (stereo not given), the cytotoxicity at 10 µM is -1.53%. As for `Cc1nc(CN2CCCN(CCOc3cccc(C#N)c3)CC2)no1`, the figure is -5.85%; as for `CC(C)c1noc(C(C)N2CCN(CCO)CC2)n1` (stereo not given), -2.26%. As for `O=C1NCc2ccc(NC(=O)C3CCCN3c3nccs3)cc21` (stereo not given), the figure is -6.02%; as for `Cc1cc(C)c(CNC(=O)C2CCCN(c3cnccn3)C2)c(=O)[nH]1` (stereo not given), -13.7%; as for `CN(Cc1ccc(F)cc1)C(=O)CN1CCOC(Cn2cncn2)C1` (stereo not given), -4.07%. For `CC(C)(C)n1ncc2c1CCCC2NCc1cccc2c1OCO2` (stereo not given), the cytotoxicity at 10 µM came out at 3.37%. As for `CCN1CCN(CC(C)(O)c2cccc(C(F)(F)F)c2)CC1` (stereo not given), the figure is -11.4%; as for `Cn1ccc(CN2CCC(CCc3ccc(O)cc3)CC2)cc1=O`, 1.2%. As for `Cc1noc(CN2Cc3ccccc3CC2c2nnc(C)o2)n1` (stereo not given), the figure is -4.62%; as for `Cc1cc(C2CCNCC2)nc(-c2ccsc2)n1`, -1.97%; as for `Cc1cccc(N2CCCC3(C2)CN(S(=O)(=O)C2CC2)CCO3)c1` (stereo not given), 11%. In the case of `COCCN(C)C[C@@H]1CCC[C@@H]2CN(Cc3ccc(OC)nc3)C[C@@H]21`, the cytotoxicity at 10 µM was 8.13%. Turning to `Cc1nn(C)c(N(C)C)c1CNC1CCc2c(Cl)cccc21` (stereo not given), the cytotoxicity at 10 µM was -7.07%. With `Cn1nccc1-c1ncc2c(c1C(=O)O)CCN(Cc1ccncc1)C2`, the cytotoxicity at 10 µM turned out to be 6.1%. With `Cn1cc(CN2CCC3(CC2)C(=O)Nc2ccccc23)cn1`, the cytotoxicity at 10 µM is 0.134%.

On to `COCC(=O)N1CCCn2c(CN3CCCCC3)nnc2C1`, for which the cytotoxicity at 10 µM is -15.8%. As for `O=C(N1CCCC1)N1CC[C@H]2[C@H]1CCN2c1ncccn1`, the figure is -1.19%. As for `CCOCc1cnc2n1CCN(Cc1scnc1C)C2C` (stereo not given), the figure is 8.85%; as for `O=C(CC1CC1)N1C[C@@H]2CCN(c3cccnc3)C[C@@H]2C1`, 4.62%.

Take `CCN1C(=O)[C@H]2CN(CC(C)C)C[C@H]2C12CCN(S(C)(=O)=O)CC2`: the cytotoxicity at 10 µM worked out at 10.3%.

As to `c1ccc(CN2CCOC3(COCCN(c4ncccn4)C3)C2)nc1` (stereo not given), the cytotoxicity at 10 µM was determined as 8.28%. Take `CN(C)C(=O)[C@H]1C[C@H]2CN(S(=O)(=O)Cc3ccccc3)C[C@@H]1O2`: the cytotoxicity at 10 µM came out at 4.81%.
